Assay results taken from ChEMBL document CHEMBL3244304, “Correlation of biological activity and high-pressure liquid chromatographic retention index for a series of propranolol, barbiturate, and anthranilic acid analogues” (J Med Chem, 1979).

How the values were obtained:
Oryctolagus cuniculus = species: Oryctolagus cuniculus; experiment: Hypnotic activity in rabbit; assay type: functional
Procedure, shortened: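 Rabbits; value expressed as negative log of the minimum effective dose (mol/kg).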

[1] = Octanol-water partition coefficient, log P of nonionized form of compound; assay type: physicochemical
[2] = Retention index of the compound by HPLC method; assay type: physicochemical
[3] = Octanol-buffer partition coefficient, log P of the compound at pH 8.0 by ultraviolet spectroscopy; assay type: physicochemical
Procedure, shortened: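 Drug distributed between an octanol phase and an aqueous buffer at pH 8.0, the same way as the pH 7.0 phosphate-buffer method. Drug in each phase quantified by ultraviolet spectroscopy, and the log of the octanol/buffer distribution ratio was reported.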

[4] = Inhibition of Arbacia egg cell division; assay type: functional
Procedure, shortened: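 Arbacia egg cell division; value expressed as negative log of the molar drug concentration needed to reduce cell division 50%.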

Compound | pMED (Oryctolagus cuniculus) | logP [1] | Retention_index [2] | logD [3] | pED50 [4]
CCC(C)C1(CC)C(=O)NC(=O)NC1=O (centres undefined) [BUTABARBITAL] | 3.63 | 1.45 | 600 |  | 
C=CCC1(CC(C)C)C(=O)NC(=O)NC1=O [BUTALBITAL] |  | 1.45 | 616 |  | 
CCC1(CC)C(=O)NC(=O)NC1=O [BARBITAL] | 3.09 | 0.65 | 423 |  | 
C=CCC1(C(C)C)C(=O)NC(=O)NC1=O [APROBARBITAL] | 3.6 | 1.15 | 552 |  | 
O=C(O)c1ccccc1NS(=O)(=O)c1ccc(F)cc1 |  |  | 565 | 0.03 | 
CCCC(C)C1(CC)C(=O)NC(=S)NC1=O (centres undefined) [THIOPENTAL] |  | 3 | 732 |  | 
Cc1ccc(S(=O)(=O)Nc2ccccc2C(=O)O)cc1 |  |  | 606 | 0.05 | 
CCC1(CC)C(=O)NC(=O)N(C)C1=O [METHARBITAL] |  | 1.21 | 532 |  | 
CCC1(CCC(C)C)C(=O)NC(=O)NC1=O [AMOBARBITAL] |  | 1.95 | 681 |  | 
O=C(O)c1ccccc1NS(=O)(=O)c1ccc(Cl)cc1 |  |  | 656 | 0.54 | 
O=C(O)c1ccccc1NS(=O)(=O)c1ccc(Br)cc1 |  |  | 678 | 0.83 | 
O=C(O)c1ccccc1NS(=O)(=O)c1ccccc1 |  |  | 530 | -0.46 | 
C=CCC1(C(C)CCC)C(=O)N=C(S)NC1=O (centres undefined) [THIAMYLAL] |  | 3.2 | 760 |  | 
CN1C(=O)NC(=O)C(C)(C2=CCCCC2)C1=O (centres undefined) [HEXOBARBITAL] |  | 1.92 | 648 |  | 
O=C(O)c1ccccc1NS(=O)(=O)c1ccc([N+](=O)[O-])cc1 |  |  | 586 | -0.03 | 
C=CCC1(C(C)CCC)C(=O)NC(=O)NC1=O (centres undefined) [SECOBARBITAL] | 4.2 | 2.15 | 728 |  | 
CCC1(c2ccccc2)C(=O)NC(=O)NC1=O [PHENOBARBITAL] |  |  | 523 |  | 
C=CCC1(C(C)C#CCC)C(=O)N=C(O)N(C)C1=O (centres undefined) [METHOHEXITAL] |  | 2.19 | 776 |  | 
CCCCC1(CC)C(=O)NC(=O)NC1=O [BUTETHAL] | 3.72 | 1.65 | 610 |  | 2.4
O=C1CC(=O)NC(=O)N1 [BARBITURIC ACID] |  | -1.35 | 53 |  | 
CCC1(C2=CCCCC2)C(=O)NC(=O)NC1=O [CYCLOBARBITAL] |  | 1.86 | 604 |  | 
CCCC(C)C1(CC)C(=O)NC(=O)NC1=O (centres undefined) [PENTOBARBITAL] |  | 1.95 | 686 |  | 
